The text below walks through data of ChEMBL document CHEMBL4052759, “Discovery of DS79182026: A potent orally active hepcidin production inhibitor” (Bioorg Med Chem Lett, 2017).

pIC50: −log10 of the molar value. Activity calls are given as the source filed them. The calls are words filed in the database; no cut-off is given here.

The subject of data set [1] is HepG2. Put plainly: Inhibition of human recombinant BMP6-stimulated hepcidin mRNA expression in human HepG2 cells after 6 hrs by qRT-PCR analysis. Conditions: HepG2, 6 h. Format: functional, cell-based. For orientation: In qPCR the cycle at which signal appears reflects the starting amount.
The target of data set [2] is Ribosomal protein S6 kinase alpha-4 (Homo sapiens) (UniProt O75676). Put plainly: Inhibition of MSK2 (unknown origin) at 0.49 uM relative to control.
Data set [3] concerns the target Rho-associated protein kinase 2 (Homo sapiens) (UniProt O75116). Put plainly: Inhibition of ROCK2 (unknown origin) at 0.49 uM relative to control.
In data set [4] the target is T1, Cyclin-dependent kinase 1/cyclin B1 (Homo sapiens) (UniProt P06493+P14635). Put plainly: Inhibition of CDK1/CyclinB (unknown origin) at 0.49 uM relative to control. Format: protein-complex assay.
The target of data set [5] is T1, Cyclin-dependent kinase 1/cyclin B1 (Homo sapiens). Put plainly: Inhibition of CDK1/Cycline B1 (unknown origin) at 0.49 uM relative to control. It is filed as protein-complex assay.
In data set [6] the target is Mitogen-activated protein kinase 3 (Homo sapiens) (UniProt P27361). As to the kind of experiment: Inhibition of Erk1 (unknown origin) at 0.49 uM relative to control.
The test system of data set [7] is Fibroblast growth factor receptor 3 (Homo sapiens), P22607 [K650M]. As to the kind of experiment: Inhibition of FGFR3 K650M mutant (unknown origin) at 0.49 uM relative to control.
For data set [8], the target named is Serine/threonine-protein kinase BRSK2 (Homo sapiens) (UniProt Q8IWQ3). Put plainly: Inhibition of BRSK2 (unknown origin) at 0.49 uM relative to control.
Data set [9] concerns the target Serine/threonine-protein kinase MARK2 (Homo sapiens) (UniProt Q7KZI7). Put plainly: Inhibition of MARK2 (unknown origin) at 0.49 uM relative to control.
Data set [10] concerns the target Serine/threonine-protein kinase PAK 2 (Homo sapiens) (UniProt Q13177). Put plainly: Inhibition of PAK2 (unknown origin) at 0.49 uM relative to control.
Data set [11] can be described thus: Lipophilicity, log D of the compound. Format: physicochemical. To be noted: octanol/water.
Data set [12] is described as follows: Metabolic stability in mouse liver microsomes assessed as parent compound remaining at 1 uM after 0.5 hrs by LC-MS/MS analysis. To be noted: read-out: Stability. It is filed as ADME, microsome. (In general: Liver microsomes are a subcellular fraction often used to study metabolism.)
The nature of data set [13]: Cmax in C57BL/6J mouse at 30 mg/kg, po by LC-MS/MS analysis. Format: ADME, organism-based. To be noted: in vivo. Set-up: dose 30 mg/kg, route oral.
The nature of data set [14]: Tmax in C57BL/6J mouse at 30 mg/kg, po by LC-MS/MS analysis. Format: ADME, organism-based. To be noted: in vivo.
The nature of data set [15]: AUC in C57BL/6J mouse at 30 mg/kg, po by LC-MS/MS analysis. Format: ADME, organism-based. Conditions: in vivo.
Data set [16] relates to Mus musculus. As to the kind of experiment: Antiinflammatory activity in C57BL/6J mouse assessed as reduction in recombinant mouse IL-6 induced serum hepcidin level at 30 mg/kg, po pretreated for 30 mins followed by IL-6 challenge measured after 4 hrs by LC-MS/MS analysis. Format: functional, organism-based. The method in brief: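 9-week-old male C57BL/6J mice were dosed orally at 30 mg/kg (0.5% methylcellulose suspension, n = 4) 30 min before intravenous mouse IL-6. Blood was taken 4 h after IL-6 and serum hepcidin was measured. Groups were compared by t-test against saline-treated and 0.5% MC vehicle-treated groups.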

Data set [17] is filed under the species Homo sapiens. As to the kind of experiment: Inhibition of p70S6K (unknown origin) at 0.078 uM relative to control.
Data set [18] deals with T2, cGMP-dependent protein kinase 1 (Homo sapiens) (UniProt Q13976).
T2 sequence (whole entry): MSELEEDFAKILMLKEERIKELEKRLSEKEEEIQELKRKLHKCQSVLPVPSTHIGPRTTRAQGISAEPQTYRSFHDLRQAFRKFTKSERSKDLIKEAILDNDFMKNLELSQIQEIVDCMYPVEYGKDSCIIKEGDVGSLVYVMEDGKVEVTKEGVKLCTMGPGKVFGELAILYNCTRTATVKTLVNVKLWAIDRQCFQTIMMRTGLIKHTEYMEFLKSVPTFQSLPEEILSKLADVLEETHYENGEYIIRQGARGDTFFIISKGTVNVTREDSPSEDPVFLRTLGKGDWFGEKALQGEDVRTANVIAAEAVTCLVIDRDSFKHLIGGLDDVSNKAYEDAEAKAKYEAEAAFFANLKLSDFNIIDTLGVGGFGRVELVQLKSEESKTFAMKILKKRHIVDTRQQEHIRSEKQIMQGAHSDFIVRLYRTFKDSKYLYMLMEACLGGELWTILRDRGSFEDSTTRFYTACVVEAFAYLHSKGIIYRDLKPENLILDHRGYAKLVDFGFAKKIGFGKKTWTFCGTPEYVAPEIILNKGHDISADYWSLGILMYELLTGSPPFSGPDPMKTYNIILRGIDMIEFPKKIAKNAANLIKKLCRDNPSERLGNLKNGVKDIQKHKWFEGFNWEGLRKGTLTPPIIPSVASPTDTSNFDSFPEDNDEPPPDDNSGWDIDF
As to the kind of experiment: Inhibition of PKG1-beta (unknown origin) at 0.45 uM relative to control.

The target in data set [19] is Aurora kinase B (Homo sapiens) (UniProt Q96GD4). As to the kind of experiment: Inhibition of AurB (unknown origin) at 0.45 uM relative to control.
Data set [20] has as its target T3, Serine/threonine-protein kinase 3 (Homo sapiens) (UniProt Q13188).
T3 sequence (whole entry): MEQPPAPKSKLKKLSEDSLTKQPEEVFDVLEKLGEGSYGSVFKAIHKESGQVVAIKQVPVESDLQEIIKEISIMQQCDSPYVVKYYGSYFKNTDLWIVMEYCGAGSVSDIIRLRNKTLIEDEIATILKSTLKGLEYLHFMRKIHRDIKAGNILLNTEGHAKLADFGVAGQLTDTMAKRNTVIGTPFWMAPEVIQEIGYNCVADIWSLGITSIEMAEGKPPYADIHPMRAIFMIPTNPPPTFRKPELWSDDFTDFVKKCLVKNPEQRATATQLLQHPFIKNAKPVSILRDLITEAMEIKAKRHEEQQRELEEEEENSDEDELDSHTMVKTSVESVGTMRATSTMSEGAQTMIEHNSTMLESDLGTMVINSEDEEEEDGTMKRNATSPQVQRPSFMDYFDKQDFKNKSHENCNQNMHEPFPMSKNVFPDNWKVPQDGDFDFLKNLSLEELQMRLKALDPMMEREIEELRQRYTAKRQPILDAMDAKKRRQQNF
Put plainly: Inhibition of MST2 (unknown origin) at 0.45 uM relative to control.

Data set [21] has as its target Macrophage-stimulating protein receptor (Homo sapiens) (UniProt Q04912). As to the kind of experiment: Inhibition of MST1R (unknown origin) at 0.45 uM relative to control.
Data set [22] deals with Serine/threonine-protein kinase DCLK1 (Homo sapiens) (UniProt O15075). As to the kind of experiment: Inhibition of DCAMKL1 (unknown origin) at 0.45 uM relative to control.
Data set [23] deals with Tyrosine-protein kinase ABL1 (Homo sapiens), P00519 [E255K]. Put plainly: Inhibition of ABL1 E255K mutant (unknown origin) at 0.45 uM relative to control.
Data set [24] concerns the target Tyrosine-protein kinase Srms (Homo sapiens) (UniProt Q9H3Y6). As to the kind of experiment: Inhibition of SRM (SRMS) (unknown origin) at 0.45 uM relative to control.
Data set [25] deals with High affinity nerve growth factor receptor (Homo sapiens) (UniProt P04629). Put plainly: Inhibition of TRKA (unknown origin) at 0.45 uM relative to control.

T1 sequence (P06493 whole entry, looked up): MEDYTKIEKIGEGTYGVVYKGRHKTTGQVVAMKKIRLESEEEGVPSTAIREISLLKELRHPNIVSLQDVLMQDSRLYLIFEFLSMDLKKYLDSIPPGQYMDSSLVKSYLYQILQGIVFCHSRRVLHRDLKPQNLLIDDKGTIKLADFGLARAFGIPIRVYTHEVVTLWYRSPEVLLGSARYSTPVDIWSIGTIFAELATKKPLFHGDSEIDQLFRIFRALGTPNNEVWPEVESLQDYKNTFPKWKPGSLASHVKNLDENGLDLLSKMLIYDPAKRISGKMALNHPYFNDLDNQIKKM
T1 sequence (P14635 whole entry, looked up): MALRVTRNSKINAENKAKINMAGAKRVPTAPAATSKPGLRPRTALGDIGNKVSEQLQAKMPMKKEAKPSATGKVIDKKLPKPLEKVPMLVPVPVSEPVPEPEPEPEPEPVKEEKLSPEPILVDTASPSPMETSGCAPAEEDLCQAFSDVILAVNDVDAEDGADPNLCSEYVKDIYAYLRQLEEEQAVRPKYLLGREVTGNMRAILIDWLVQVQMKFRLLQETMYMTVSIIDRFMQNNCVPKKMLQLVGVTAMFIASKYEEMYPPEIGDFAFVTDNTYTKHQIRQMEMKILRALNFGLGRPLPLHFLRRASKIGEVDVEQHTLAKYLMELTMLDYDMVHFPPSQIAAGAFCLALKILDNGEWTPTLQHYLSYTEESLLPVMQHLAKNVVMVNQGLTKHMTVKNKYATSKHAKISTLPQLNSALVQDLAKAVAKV
Chain of Serine/threonine-protein kinase BRSK2 (Homo sapiens) (Q8IWQ3 whole entry): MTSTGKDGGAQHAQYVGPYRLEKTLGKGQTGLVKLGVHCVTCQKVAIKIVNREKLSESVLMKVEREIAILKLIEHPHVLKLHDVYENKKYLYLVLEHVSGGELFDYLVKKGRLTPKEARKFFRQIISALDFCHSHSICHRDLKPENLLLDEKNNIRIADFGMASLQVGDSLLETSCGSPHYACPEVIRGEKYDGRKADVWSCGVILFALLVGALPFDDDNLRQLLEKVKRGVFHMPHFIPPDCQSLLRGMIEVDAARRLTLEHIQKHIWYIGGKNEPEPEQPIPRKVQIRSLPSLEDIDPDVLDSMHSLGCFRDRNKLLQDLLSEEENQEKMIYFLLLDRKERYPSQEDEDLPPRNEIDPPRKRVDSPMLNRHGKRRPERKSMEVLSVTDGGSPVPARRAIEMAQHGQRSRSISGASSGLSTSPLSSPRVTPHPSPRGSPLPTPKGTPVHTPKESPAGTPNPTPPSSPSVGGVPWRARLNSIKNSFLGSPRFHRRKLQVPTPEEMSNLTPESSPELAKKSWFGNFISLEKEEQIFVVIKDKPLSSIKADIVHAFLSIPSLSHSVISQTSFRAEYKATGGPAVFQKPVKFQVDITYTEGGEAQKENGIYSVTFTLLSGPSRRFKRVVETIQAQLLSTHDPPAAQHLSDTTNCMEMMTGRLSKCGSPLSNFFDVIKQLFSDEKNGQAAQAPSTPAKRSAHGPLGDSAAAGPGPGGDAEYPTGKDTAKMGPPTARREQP
Chain of Aurora kinase B (Homo sapiens) (Q96GD4 whole entry): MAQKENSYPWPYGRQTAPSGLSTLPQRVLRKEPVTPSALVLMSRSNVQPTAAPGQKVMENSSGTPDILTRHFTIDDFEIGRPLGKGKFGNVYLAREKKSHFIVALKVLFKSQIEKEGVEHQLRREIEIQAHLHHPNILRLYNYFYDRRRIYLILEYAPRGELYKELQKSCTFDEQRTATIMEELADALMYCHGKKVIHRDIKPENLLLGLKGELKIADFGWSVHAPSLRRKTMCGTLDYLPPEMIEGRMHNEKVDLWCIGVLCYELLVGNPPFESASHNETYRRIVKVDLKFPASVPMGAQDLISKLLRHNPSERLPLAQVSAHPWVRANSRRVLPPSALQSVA
Chain of Rho-associated protein kinase 2 (Homo sapiens) (O75116 whole entry, looked up): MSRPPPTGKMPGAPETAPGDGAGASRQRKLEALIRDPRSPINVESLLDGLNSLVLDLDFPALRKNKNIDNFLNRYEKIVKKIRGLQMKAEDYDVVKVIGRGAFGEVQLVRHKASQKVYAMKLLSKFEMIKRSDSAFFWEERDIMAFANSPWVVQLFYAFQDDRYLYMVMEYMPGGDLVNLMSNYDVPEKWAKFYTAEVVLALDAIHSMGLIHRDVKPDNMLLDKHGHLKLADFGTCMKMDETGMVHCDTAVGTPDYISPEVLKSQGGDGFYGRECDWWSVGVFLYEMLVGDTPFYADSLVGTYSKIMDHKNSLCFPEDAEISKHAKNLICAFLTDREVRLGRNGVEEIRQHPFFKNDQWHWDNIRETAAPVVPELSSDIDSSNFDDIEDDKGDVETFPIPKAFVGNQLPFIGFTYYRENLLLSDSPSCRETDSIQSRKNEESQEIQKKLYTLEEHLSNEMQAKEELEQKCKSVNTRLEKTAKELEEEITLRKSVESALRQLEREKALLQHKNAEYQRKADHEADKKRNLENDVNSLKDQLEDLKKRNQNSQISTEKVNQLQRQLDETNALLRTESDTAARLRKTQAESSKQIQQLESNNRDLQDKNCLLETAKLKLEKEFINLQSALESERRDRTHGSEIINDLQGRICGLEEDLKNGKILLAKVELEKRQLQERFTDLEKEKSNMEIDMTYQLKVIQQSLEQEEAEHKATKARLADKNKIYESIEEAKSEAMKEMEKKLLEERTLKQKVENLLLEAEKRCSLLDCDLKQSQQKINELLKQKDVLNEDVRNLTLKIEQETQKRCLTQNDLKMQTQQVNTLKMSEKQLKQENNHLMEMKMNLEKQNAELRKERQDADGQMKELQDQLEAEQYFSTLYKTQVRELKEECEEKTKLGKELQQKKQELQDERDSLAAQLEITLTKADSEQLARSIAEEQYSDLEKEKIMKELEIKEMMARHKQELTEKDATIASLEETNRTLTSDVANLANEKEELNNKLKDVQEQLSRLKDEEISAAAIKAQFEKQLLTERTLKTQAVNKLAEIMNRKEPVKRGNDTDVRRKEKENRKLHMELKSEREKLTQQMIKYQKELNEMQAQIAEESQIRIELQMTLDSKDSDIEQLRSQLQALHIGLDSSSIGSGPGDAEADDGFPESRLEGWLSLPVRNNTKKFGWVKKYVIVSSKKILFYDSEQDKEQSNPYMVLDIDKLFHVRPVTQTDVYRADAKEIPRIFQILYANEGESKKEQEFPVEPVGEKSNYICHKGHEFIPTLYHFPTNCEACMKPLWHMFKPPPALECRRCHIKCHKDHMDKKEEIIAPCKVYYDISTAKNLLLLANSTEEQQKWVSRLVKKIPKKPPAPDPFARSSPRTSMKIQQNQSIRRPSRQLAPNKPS
Chain of Mitogen-activated protein kinase 3 (Homo sapiens) (P27361 whole entry): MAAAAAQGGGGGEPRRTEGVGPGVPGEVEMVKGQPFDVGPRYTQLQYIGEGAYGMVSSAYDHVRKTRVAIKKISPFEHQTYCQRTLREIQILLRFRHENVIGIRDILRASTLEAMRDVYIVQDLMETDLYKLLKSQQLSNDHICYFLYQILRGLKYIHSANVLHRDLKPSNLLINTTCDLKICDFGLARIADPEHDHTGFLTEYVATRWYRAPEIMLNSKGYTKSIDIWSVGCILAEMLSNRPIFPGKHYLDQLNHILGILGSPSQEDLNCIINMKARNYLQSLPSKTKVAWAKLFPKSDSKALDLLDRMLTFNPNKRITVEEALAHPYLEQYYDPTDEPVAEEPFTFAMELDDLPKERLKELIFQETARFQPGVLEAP
Chain of Serine/threonine-protein kinase MARK2 (Homo sapiens) (Q7KZI7 whole entry): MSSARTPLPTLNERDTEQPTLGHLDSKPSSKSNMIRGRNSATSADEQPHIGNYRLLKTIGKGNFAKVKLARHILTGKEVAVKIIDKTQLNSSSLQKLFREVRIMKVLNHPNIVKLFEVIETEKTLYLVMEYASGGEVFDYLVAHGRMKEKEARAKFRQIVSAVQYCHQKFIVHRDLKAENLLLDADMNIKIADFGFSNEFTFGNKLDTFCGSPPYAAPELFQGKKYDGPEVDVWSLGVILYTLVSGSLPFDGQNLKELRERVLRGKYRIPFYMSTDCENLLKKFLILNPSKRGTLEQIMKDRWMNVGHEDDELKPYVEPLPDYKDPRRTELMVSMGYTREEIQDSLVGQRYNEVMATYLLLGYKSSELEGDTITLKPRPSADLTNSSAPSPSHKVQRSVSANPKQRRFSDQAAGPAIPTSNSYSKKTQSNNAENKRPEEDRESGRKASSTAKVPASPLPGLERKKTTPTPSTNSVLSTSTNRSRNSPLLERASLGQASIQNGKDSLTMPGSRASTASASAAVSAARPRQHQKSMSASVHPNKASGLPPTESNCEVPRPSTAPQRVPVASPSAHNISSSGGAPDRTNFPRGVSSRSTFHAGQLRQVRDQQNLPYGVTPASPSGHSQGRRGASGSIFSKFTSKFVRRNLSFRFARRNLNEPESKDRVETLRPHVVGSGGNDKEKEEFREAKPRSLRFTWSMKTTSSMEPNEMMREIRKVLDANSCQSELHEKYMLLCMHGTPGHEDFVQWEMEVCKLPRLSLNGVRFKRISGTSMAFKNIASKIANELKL
Chain of Tyrosine-protein kinase Srms (Homo sapiens) (Q9H3Y6 whole entry): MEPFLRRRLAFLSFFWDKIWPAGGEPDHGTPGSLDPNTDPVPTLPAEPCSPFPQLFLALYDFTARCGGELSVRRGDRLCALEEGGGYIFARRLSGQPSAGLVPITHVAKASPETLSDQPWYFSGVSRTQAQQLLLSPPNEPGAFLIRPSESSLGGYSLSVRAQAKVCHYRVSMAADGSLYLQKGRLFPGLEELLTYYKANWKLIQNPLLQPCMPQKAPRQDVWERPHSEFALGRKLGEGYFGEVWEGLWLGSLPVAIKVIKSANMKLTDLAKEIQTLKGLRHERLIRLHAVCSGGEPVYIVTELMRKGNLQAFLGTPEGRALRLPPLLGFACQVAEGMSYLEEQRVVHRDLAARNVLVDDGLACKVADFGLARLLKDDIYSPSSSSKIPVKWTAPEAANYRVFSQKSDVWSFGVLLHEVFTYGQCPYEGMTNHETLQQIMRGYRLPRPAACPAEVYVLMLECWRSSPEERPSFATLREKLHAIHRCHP

As for `Cc1[nH]nc(C2CC2)c1-c1ccc2c(NC(=O)C3CC3)noc2c1`, the negative logarithm of the IC50 (pIC50) (as a rule, the IC50 on a negative log10 scale, so that one unit is a factor of ten) in [1] was 6.54. Also, the inhibition (commonly the relative decrease from the control value, in per cent) in data set [2] was -3.7%; in data set [3], 8.7%; in data set [4] it was 5.3%; in [5], 20%; in data set [6], 3.7%; in data set [7], 6.3%. The inhibition in data set [8] is -2.3%; in data set [9], -1%; in [10], -0.3%.
`COC(=O)Nc1noc2cc(-c3c(-c4ccccn4)n[nH]c3C)ccc12`: the logD (as a rule, lipophilicity at a set pH, counting ionised and neutral species) in data set [11] was 2.5. In addition, the pIC50 in data set [1] is 7.41. Moreover, the remaining at 0.5 h, 1 µM in data set [12] is 87%. Moreover, the Cmax (in general, the highest concentration seen after dosing) in [13] is 9170 ng/mL. In addition, the Tmax – broadly, the time from dosing to the highest level – in [14] was 1 h. Further, the area under the curve (AUC) (commonly concentration integrated over time) in data set [15] stood at 36200 ng·h/mL. Moreover, the result in data set [16] was Active. Moreover, in data set [17], the inhibition was 4%.
On to `Cc1n[nH]c(C)c1-c1ccc2c(NC(=O)c3ccc(N4CCN(C)CC4)cc3)n[nH]c2c1`, for which the logD in data set [11] stood at 2.4. Moreover, the pIC50 in data set [1] is 6.64. Further, the remaining at 0.5 h, 1 µM in [12] was 80%. Also, in data set [13], the concentration peaked (Cmax) at 920 ng/mL. For the same compound, the Tmax in data set [14] stood at 3.25 h. The compound further yielded an AUC in data set [15] of 2550 ng·h/mL. In addition, the result in data set [16] was Active. Besides, the inhibition in data set [18] is 8%; in [19], 11%; in [20], 1.7%; in data set [21], -1%; in data set [22] it was 0%; in [23], 72.7%. The inhibition stood at 9% in data set [24] and 93.7% in data set [25].
